Experimental data as given in ChEMBL document CHEMBL5653631, “A Potent and Selective ULK1 Inhibitor Suppresses Autophagy and Sensitizes Cancer Cells to Nutrient Stress” (iScience, 2018).
Each block holds one compound with its values, some of them ahead of it.

Tests used:
[1] = biological target: T1, Serine/threonine-protein kinase STK11 (Homo sapiens) (UniProt Q15831); experiment: Inhibition of human recombinant LKB1 at 500 nM related to control ULK1
T1 sequence (whole entry): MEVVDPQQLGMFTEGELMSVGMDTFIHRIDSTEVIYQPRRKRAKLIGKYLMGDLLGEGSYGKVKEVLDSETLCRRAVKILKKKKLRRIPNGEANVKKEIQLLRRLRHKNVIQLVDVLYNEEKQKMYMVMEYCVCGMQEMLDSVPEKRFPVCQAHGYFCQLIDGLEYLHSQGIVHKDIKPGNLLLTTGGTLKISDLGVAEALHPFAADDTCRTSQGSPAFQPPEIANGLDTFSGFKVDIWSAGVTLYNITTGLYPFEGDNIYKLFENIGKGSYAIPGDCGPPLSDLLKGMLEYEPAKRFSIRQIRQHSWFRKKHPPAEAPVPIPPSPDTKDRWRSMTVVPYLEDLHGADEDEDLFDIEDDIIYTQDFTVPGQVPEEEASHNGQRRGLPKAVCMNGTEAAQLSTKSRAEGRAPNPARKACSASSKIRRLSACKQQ

[2] = biological target: Calcium/calmodulin-dependent protein kinase kinase 1 (Homo sapiens) (UniProt Q8N5S9); experiment: Inhibition of human recombinant CaMKK1 at 500 nM related to control ULK1
[3] = biological target: Tau-tubulin kinase 1 (Homo sapiens) (UniProt Q5TCY1); experiment: Inhibition of human recombinant TTBK1 at 500 nM in presence of ATP by radiometric assay relative to control
[4] = biological target: Tyrosine-protein kinase Fes/Fps (Homo sapiens) (UniProt P07332); experiment: Inhibition of human recombinant FES at 500 nM in presence of ATP by radiometric assay relative to control
[5] = biological target: T2, Bone morphogenetic protein receptor type-2 (Homo sapiens) (UniProt Q13873); experiment: Inhibition of human recombinant BMPR2 at 15 nM in presence of ATP by radiometric assay relative to control
T2 sequence (whole entry): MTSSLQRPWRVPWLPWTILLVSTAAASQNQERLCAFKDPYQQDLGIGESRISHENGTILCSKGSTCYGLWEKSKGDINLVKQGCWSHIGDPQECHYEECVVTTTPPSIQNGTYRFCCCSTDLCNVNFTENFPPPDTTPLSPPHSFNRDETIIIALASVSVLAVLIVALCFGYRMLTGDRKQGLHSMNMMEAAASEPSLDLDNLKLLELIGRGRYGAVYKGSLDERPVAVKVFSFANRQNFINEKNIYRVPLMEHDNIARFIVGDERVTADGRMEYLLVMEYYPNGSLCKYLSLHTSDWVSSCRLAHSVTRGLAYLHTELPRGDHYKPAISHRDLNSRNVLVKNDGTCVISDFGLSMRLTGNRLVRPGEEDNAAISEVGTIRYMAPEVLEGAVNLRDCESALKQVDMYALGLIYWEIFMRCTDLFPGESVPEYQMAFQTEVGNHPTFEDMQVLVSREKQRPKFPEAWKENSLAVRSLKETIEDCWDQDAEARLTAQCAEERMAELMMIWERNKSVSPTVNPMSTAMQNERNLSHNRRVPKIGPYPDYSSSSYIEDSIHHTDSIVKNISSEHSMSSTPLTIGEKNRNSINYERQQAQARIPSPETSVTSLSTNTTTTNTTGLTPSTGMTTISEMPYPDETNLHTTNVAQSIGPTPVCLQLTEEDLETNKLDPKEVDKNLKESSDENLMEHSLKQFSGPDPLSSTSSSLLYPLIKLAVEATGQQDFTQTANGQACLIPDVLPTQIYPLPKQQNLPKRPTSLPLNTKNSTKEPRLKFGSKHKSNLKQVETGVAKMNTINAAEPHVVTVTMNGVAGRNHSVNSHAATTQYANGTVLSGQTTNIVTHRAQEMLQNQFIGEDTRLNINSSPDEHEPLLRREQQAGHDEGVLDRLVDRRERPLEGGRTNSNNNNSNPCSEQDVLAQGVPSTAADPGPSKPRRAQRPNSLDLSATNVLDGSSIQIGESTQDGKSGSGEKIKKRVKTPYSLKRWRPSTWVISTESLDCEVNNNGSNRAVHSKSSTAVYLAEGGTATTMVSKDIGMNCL
Summary of the method: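 Part of a radiometric in vitro activity panel of 327 recombinant human kinases. Each kinase was tested in duplicate at one inhibitor concentration. Activity remaining was expressed as a percentage of the vehicle control, and percent inhibition was taken as 100 minus that value.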

[6] = biological target: Glycogen synthase kinase-3 beta (Homo sapiens) (UniProt P49841); experiment: Inhibition of human recombinant GSK3B at 15 nM in presence of ATP by radiometric assay relative to control
[7] = biological target: Serine/threonine-protein kinase VRK2 (Homo sapiens) (UniProt Q86Y07); experiment: Inhibition of human recombinant VRK2 at 15 nM related to control ULK1
[8] = biological target: T3, MAPK/MAK/MRK overlapping kinase (Homo sapiens) (UniProt Q9UQ07); experiment: Inhibition of human recombinant MOK at 40 nM related to control ULK1
T3 sequence (whole entry): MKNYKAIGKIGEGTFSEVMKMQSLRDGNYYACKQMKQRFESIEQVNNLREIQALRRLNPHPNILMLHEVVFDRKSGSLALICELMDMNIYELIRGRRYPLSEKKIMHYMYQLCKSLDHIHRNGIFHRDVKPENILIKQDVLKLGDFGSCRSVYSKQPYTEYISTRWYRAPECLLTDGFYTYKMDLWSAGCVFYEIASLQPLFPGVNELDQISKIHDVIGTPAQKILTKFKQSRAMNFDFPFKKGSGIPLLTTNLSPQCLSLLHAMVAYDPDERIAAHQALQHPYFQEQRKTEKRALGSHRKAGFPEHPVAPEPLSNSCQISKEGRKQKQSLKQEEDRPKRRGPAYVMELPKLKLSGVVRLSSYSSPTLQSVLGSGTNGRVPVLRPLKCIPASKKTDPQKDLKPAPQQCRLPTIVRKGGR

[9] = biological target: Ephrin type-A receptor 7 (Homo sapiens) (UniProt Q15375); experiment: Inhibition of human recombinant EphA7 at 40 nM in presence of ATP by radiometric assay relative to control
[10] = biological target: Serine/threonine-protein kinase SIK2 (Homo sapiens) (UniProt Q9H0K1); experiment: Inhibition of human recombinant QIK at 40 nM in presence of ATP by radiometric assay relative to control
[11] = biological target: Tyrosine-protein kinase SYK (Homo sapiens) (UniProt P43405); experiment: Inhibition of human recombinant SYK at 40 nM in presence of ATP by radiometric assay relative to control

Sequence of Ephrin type-A receptor 7 (Homo sapiens) (Q15375 28-998 limits assumed): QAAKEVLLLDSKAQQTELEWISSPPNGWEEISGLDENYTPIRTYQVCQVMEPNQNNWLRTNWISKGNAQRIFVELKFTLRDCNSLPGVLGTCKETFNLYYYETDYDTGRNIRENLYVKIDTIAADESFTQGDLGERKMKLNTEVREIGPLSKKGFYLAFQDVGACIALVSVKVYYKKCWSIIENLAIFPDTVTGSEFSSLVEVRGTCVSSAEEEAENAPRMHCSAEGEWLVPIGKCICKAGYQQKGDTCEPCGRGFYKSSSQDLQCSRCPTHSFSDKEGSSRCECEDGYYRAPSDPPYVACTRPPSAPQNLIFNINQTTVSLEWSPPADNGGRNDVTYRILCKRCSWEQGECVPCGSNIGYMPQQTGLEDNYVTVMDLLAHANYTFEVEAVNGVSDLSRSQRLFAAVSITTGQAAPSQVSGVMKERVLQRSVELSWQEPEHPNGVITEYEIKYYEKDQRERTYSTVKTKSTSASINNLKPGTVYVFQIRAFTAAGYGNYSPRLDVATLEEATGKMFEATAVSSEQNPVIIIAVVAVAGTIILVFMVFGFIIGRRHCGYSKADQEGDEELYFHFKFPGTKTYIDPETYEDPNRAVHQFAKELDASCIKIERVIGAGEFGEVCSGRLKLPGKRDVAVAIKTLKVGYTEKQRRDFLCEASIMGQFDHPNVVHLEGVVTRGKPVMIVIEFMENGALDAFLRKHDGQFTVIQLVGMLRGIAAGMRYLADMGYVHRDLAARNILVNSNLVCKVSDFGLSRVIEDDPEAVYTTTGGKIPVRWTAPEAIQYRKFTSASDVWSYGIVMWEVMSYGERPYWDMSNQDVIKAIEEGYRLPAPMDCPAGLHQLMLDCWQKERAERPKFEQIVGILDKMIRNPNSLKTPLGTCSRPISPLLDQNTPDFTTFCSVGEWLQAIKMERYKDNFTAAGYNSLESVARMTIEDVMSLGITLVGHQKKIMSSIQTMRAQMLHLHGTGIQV
Sequence of Tau-tubulin kinase 1 (Homo sapiens) (Q5TCY1 whole entry): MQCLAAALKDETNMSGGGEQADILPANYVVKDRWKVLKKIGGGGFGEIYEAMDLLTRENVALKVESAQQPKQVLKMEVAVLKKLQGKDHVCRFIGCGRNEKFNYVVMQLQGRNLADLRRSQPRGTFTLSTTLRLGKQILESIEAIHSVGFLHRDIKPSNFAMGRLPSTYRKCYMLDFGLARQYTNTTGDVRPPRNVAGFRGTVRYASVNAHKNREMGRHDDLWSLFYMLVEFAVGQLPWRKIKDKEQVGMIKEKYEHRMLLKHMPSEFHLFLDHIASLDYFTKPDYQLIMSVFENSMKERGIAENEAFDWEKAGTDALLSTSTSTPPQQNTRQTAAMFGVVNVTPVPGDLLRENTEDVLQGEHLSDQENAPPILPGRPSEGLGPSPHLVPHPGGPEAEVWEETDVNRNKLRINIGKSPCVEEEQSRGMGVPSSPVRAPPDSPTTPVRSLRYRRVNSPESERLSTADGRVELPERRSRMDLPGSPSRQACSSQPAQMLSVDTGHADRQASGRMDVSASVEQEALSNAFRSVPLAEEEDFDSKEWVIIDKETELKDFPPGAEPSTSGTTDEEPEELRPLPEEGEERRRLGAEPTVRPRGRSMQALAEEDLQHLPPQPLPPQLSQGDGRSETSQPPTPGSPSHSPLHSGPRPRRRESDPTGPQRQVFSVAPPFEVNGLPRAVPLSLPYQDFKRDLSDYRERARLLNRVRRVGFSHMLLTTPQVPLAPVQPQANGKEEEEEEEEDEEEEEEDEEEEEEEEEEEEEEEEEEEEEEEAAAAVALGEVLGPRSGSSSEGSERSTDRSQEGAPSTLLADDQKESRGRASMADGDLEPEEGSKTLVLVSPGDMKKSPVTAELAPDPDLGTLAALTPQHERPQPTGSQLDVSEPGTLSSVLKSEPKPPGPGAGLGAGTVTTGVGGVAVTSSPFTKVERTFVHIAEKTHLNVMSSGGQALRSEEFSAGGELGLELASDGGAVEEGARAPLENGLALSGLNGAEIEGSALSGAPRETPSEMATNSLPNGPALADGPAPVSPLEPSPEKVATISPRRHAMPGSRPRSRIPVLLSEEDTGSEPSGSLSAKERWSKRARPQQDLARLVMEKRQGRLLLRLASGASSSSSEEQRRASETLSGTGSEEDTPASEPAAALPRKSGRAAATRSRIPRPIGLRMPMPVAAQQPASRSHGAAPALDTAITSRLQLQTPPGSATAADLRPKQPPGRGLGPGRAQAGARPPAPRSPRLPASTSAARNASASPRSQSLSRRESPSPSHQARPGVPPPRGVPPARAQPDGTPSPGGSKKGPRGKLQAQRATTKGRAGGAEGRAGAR
Sequence of Calcium/calmodulin-dependent protein kinase kinase 1 (Homo sapiens) (Q8N5S9 whole entry, looked up): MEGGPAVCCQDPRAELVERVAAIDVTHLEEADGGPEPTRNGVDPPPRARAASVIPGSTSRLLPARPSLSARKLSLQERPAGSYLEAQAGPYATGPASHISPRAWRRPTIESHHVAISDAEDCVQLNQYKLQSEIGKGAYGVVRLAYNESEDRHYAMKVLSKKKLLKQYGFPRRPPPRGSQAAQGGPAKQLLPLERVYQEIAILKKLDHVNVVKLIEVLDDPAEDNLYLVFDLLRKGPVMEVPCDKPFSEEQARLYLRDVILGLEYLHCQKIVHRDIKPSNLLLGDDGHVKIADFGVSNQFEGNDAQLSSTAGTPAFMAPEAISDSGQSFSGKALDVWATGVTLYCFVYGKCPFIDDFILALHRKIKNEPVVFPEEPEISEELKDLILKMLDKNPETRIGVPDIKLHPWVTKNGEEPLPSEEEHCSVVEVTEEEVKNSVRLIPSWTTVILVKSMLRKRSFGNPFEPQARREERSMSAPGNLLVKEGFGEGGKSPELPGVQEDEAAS
Sequence of Serine/threonine-protein kinase SIK2 (Homo sapiens) (Q9H0K1 whole entry, looked up): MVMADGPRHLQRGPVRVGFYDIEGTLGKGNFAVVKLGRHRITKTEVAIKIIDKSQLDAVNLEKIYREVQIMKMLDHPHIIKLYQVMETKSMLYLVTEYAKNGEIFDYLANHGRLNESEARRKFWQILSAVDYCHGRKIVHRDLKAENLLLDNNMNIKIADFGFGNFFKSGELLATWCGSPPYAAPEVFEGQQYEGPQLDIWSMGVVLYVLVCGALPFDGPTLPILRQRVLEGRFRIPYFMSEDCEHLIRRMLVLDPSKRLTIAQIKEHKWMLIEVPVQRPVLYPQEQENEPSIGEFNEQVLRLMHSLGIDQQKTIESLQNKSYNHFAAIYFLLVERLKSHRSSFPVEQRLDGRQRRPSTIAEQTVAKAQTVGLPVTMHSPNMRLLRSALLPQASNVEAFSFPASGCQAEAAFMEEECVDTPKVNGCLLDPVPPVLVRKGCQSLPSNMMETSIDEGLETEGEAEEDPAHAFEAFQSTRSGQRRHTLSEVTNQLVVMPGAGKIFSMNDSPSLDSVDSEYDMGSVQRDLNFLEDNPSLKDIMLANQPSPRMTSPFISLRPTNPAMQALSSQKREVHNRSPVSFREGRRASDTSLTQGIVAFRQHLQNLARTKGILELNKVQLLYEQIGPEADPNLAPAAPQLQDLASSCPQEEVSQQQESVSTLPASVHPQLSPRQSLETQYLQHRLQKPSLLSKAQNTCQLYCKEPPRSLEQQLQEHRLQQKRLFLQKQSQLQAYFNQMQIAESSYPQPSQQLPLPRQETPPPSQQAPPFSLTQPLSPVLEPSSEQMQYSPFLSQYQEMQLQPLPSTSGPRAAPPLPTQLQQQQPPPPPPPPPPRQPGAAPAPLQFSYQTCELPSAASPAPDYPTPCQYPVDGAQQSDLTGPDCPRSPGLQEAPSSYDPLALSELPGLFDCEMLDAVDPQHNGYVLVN
Sequence of Tyrosine-protein kinase Fes/Fps (Homo sapiens) (P07332 whole entry): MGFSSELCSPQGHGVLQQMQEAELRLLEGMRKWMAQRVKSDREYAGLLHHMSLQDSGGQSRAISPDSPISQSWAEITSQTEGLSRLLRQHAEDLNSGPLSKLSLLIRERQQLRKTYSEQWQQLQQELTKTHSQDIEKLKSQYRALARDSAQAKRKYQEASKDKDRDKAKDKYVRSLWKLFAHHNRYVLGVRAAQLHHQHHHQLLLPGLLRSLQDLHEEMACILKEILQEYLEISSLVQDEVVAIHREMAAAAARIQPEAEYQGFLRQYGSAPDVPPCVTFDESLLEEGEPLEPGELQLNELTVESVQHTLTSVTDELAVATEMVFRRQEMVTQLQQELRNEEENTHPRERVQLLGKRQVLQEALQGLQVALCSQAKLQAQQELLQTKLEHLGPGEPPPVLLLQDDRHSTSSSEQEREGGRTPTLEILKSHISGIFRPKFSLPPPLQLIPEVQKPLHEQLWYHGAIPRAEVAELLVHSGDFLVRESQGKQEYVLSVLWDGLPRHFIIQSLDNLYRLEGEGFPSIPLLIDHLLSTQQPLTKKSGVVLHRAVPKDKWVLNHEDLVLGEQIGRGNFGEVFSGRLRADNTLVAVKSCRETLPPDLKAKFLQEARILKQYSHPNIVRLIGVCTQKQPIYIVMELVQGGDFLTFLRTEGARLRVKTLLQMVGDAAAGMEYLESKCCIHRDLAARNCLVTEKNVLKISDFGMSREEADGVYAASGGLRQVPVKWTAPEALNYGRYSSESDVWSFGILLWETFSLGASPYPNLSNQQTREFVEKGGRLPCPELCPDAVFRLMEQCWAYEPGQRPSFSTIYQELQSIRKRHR
Sequence of Glycogen synthase kinase-3 beta (Homo sapiens) (P49841 whole entry, looked up): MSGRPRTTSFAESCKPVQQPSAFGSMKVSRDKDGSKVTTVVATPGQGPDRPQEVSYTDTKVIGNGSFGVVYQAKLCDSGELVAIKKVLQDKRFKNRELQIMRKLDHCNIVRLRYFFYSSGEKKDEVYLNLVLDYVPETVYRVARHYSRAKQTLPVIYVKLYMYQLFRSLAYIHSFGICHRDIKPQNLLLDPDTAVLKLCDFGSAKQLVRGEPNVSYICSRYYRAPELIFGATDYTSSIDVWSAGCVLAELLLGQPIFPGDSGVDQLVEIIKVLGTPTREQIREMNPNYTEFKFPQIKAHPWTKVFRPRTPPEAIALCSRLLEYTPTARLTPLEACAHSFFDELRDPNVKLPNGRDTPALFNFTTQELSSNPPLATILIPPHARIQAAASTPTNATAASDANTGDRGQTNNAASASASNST

fold change (FC) [1]: 0.16 | fold change (FC) [2]: 0.11 | inhibition [3]: 1% | inhibition [4]: 28%
SMILES: CNC(=O)c1ccccc1Oc1nc(Nc2cc(OC)c(OC)c(OC)c2)ncc1Br

inhibition [5]: 5% | inhibition [6]: 11% | fold change (FC) [7]: 0
SMILES: CC(C)[C@H](NC(=O)c1cc(-c2cnn3cc(-c4ccc(OCCN5CCCCC5)cc4)cnc23)cs1)C(F)(F)F

fold change (FC) [8]: 0 | inhibition [9]: 0% | inhibition [10]: 54% | inhibition [11]: 0%
SMILES: O=C(N[C@@H](C1CC1)C(F)(F)F)c1cc(-c2cnn3cc(-c4ccc(F)cc4)cnc23)cs1
